The list is not random: actives were taken first. Their share in the collection is about 29%.
CYP2C19 act = activators of human cytochrome P450 2C19 | 96,000 tested, under 10 active | recombinant CYP2C19, luciferin-H EGE luminescence; active compounds read high; 0 = fully inhibited enzyme, 1 = untreated enzyme | AID 1025 | activation factor at 5 µM;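 active = activation factor of at least 2 at 5 µM in the primary screen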
CYP2C19 inhib = blocks human cytochrome P450 2C19 | P33261 | CYP2C19 Supersomes, luciferin-H EGE luminescence, 30 min | inhibition, % at 5 µM | actives 21% (n = 96,000) | AID 778;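 active = CYP2C19 inhibition above a set limit at 5 µM in the primary screen, cut at about 50% in these data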
CYP2C9 activ = activators of human CYP2C9. activation factor at 5 µM. P11712. recombinant CYP2C9, luciferin-H conversion, luminescence; active compounds read high; factor 1 = untreated enzyme, 0 = blocked. AID 1024. actives 1.4% (n = 96,000);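 active = activation factor of 2 or more for CYP2C9 at a 5 µM dose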
Target sequence (P11712 whole entry, looked up): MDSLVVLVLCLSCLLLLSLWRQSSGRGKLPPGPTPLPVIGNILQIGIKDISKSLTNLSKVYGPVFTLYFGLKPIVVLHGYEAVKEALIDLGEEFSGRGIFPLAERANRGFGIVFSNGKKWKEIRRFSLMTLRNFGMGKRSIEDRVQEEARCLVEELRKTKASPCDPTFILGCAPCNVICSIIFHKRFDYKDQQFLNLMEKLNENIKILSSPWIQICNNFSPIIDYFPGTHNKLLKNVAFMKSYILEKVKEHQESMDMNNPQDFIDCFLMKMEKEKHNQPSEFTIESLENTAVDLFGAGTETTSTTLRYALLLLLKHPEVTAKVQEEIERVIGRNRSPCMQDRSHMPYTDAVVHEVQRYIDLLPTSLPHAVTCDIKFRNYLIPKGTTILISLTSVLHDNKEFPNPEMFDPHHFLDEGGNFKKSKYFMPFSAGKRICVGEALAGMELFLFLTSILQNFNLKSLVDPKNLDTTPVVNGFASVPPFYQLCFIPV
Ecoli tolC = growth inhibitors of E. coli BW25113 tolC mutant | OD615 | growth inhibition, % at 10 µM (by protocol) | actives 2.2% (n = 65,000);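 active = growth inhibition at or above a cutoff equal to the mean over every tested compound plus 3 SD, cut at about 60% in these data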;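 also: growth measured after 20 h incubation at 37 °C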
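Test system: tolC-deleted E. coli BW25113 | Medium: LB with kanamycin 50 µg/mL | Compound dosing: Single concentration, 10 µM final per compound | Schedule: 37 °C, 20 h exposure | Measured by: OD at 615 nm | Evaluation: Percent growth inhibition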
E coli WT exp = blocks growth of wild type E. coli BW25113. growth inhibition, % at 100 µM. AID 710. OD600 absorbance. actives 0.15% (n = 98,000);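 active = growth inhibition above about 50% at one test dose, limit read from the data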;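 also: growth measured after 20 h incubation at 37 °C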
CYP2C9 inhib = inhibitors of human CYP2C9; inhibition, % at 5 µM; CYP2C9 Supersomes, luciferin-H conversion, luminescence; AID 777; actives 20% (n = 96,000);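 active = blocking of liver enzyme CYP2C9 beyond about 50% at 5 µM, limit read from the data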
Numbers stand for hits; i = inactive; nt = no result given.

SMILES | CYP2C19 act | CYP2C19 inhib | CYP2C9 activ | Ecoli tolC | E coli WT exp | CYP2C9 inhib
COc1ccc(-c2cnn(C3CCS(=O)(=O)C3)c2N)cc1 (stereo not drawn) | i | i | i | nt | i | i
COc1cccc(C(=O)Nc2ccc(C(=O)O)cc2)c1 | i | i | i | i | i | i
CCOC(=O)Cc1csc(NC(=O)CSc2nc3cccnc3n2CC)n1 | i | i | i | i | i | i
CC(C)CNC(=O)C1CCN(c2ccc(S(=O)(=O)N3CCOCC3)cc2Cl)CC1 | i | i | i | i | i | 55.7
Cc1nc2sc(C(c3ccc(C(C)C)cc3)N3CCN(CCO)CC3)c(O)n2n1 (stereo not drawn) | i | i | i | i | i | i
CC1(C)CC(C)(O)P(=O)(c2ccccc2)O1 (stereo not drawn) | i | i | i | i | i | i
O=C(CSc1nnc(CNc2ccc(F)cc2)o1)N1CCN(C(=O)c2ccco2)CC1 | i | i | i | i | i | i
O=C(NC1=NCCS1)c1ccc(Br)s1 | i | i | i | nt | i | i
CCN(CC)S(=O)(=O)c1cc(C(=O)OC)ccc1Cl | i | 62 | i | i | i | i
Cc1onc(-c2ccncc2)c1C(=O)O | i | i | i | i | i | i
CC(=O)Nc1ccc(Oc2cc(C#N)c(C#N)cc2N2CCOCC2)cc1 | i | i | i | nt | i | 53
Cc1nnc(SCc2ccc(F)cc2)s1 | i | i | i | i | i | i
CC(=O)N1CCN(c2ccc(NC(=O)c3ccc(C)cc3)cc2)CC1 | i | i | i | nt | i | i
O=C(COc1ccc(F)cc1)Nc1nccs1 | nt | nt | nt | i | i | nt
N#CCSc1nnc(C2CCCCC2)n1-c1ccccc1 | i | i | i | i | i | i
CCOC(=O)c1c(NC(=O)CSc2nnc(CNc3ccc(F)cc3)o2)sc(C(C)=O)c1C | i | 89 | i | i | i | 94
C=CCNC(=S)NNC(=O)c1cccn(Cc2ccc(Cl)cc2Cl)c1=O | i | i | i | nt | i | 68
COc1ccc(C2=NOC(C(=O)NCc3ccco3)C2)cc1 (stereo not drawn) | i | i | i | nt | i | i
CCOC(=O)c1cc(C#N)c(SCC(=O)c2cc(C#N)c(SC)nc2C)[nH]c1=O | i | i | i | i | i | 74
C=CCN=C(NC#N)SCC(=O)c1cccc(OC)c1 | i | 95 | i | i | i | i
Cc1cc(Nc2ccccc2)nn1C(=O)c1ccccc1 | i | i | i | i | i | i
CCOC(=O)N1CCN(Cc2cccs2)CC1 | i | 90 | i | i | i | i
Cn1c(Cl)cnc1C1CC(=O)c2cc(Cl)ccc2O1 (stereo not drawn) | i | 81 | i | i | i | i
O=C(Nc1ccccc1C(=O)N1CCN(c2ccccc2)CC1)c1ccco1 | i | 62.1 | i | i | i | 56.9
CCn1c(SCC(=O)Nc2sc(C)c(C)c2C#N)nnc1C(C)C | i | 98 | i | i | i | 91
SMILES | CYP2C19 act | CYP2C19 inhib | CYP2C9 activ | Ecoli tolC | E coli WT exp | CYP2C9 inhib
O=C(Cn1nnc(-c2ccccc2F)n1)NCCc1ccccc1 | i | 70 | i | i | i | i
CCOC(=O)c1cnc(SC)nc1Oc1cccc(NS(=O)(=O)c2ccc(F)cc2)c1 | i | i | i | nt | i | 77
CCCn1nnnc1-c1ccc(Cl)cc1 | i | i | i | nt | i | i
CC1CCCC(NC(=O)c2ccc(CNc3c(N4CCCC4)c(=O)c3=O)cc2)C1C (stereo not drawn) | i | i | i | i | i | i
COc1cccc(NC(=O)COc2ccc(N3CC(C(=O)NCC(C)C)CC3=O)cc2)c1 (stereo not drawn) | i | i | i | i | i | i
CCOc1ccc(S(=O)(=O)N(C)c2ccc(OCC(=O)Nc3ccc4[nH]c(=O)[nH]c4c3)cc2)cc1 | i | i | i | i | i | 78
COc1cc(C(=S)N2CCCC2)cc(OC)c1O | i | 60.7 | i | nt | i | i
CCCC(C)C(=O)N(Cc1ccccc1)c1ccccn1 (stereo not drawn) | i | 67 | i | nt | i | 51
Cc1c(NS(=O)(=O)c2ccc(Br)s2)c(=O)n(-c2ccccc2)n1C | i | i | i | i | i | 54
CCN1CCN(c2ncc(C(=O)Nc3cc(Cl)ccc3OC)c3ccccc23)CC1 | i | i | i | i | i | i
Cc1oc2c(CN3CCCC3)c(O)ccc2c(=O)c1-c1ccc(Cl)cc1 | i | i | i | i | i | i
CCOC(=O)CSc1nc2c(sc(=S)n2Cc2ccco2)c(=O)n1-c1ccccc1 | i | 60 | i | i | i | 69
O=C(c1ccc(-n2cccc2)cc1)N1CCN(Cc2ccccc2)CC1 | i | i | i | nt | i | i
CCOC(=O)N1CCN(S(=O)(=O)/C=C/c2ccccc2)CC1 | i | 85.4 | i | i | i | i
COc1ccc(CN2CCN(S(=O)(=O)c3ccc(F)cc3)CC2)c(OC)c1OC | i | 87 | i | nt | i | i
CCOC(=O)CNc1nc(C#N)nc(N2CCOCC2)n1 | i | i | i | i | i | i
CC1CN(C(=O)c2scc3c2OCCO3)CC(C)O1 (stereo not drawn) | i | i | i | i | i | i
Cc1cc(C)n2nc(SCc3nnc(SCc4ccccc4C)s3)nc2n1 | i | 77 | i | nt | i | i
CCOc1ccc(N2C(=O)C(c3ccccc3)=C(c3nc4ccccc4s3)C2NC(C)=O)cc1 (stereo not drawn) | i | i | i | nt | i | i
c1ccc(OCCSc2nnc3sc4ccccc4n23)cc1 | i | i | i | i | i | i
CCOC(=O)C1CCN(Cc2cn[nH]c2-c2ccc(C)cc2)CC1 | i | i | i | 92 | i | i
O=C(Cn1c(CSc2ccccc2)nc2ccccc21)Nc1ccccc1 | i | 51 | i | nt | i | 74
CCn1c(SCC(=O)c2ccc(Cl)cc2)nnc1-c1ccoc1C | i | 66 | i | i | i | i
CCC(C)n1cnc2c(c1=O)c1nc3ccccc3nc1n2Cc1ccccc1OC (stereo not drawn) | i | i | i | i | i | 69
Cc1csc(NC(=O)CSc2nnc(-c3ccncc3)n2C)n1 | i | i | i | nt | i | i
SMILES | CYP2C19 act | CYP2C19 inhib | CYP2C9 activ | Ecoli tolC | E coli WT exp | CYP2C9 inhib
Cc1ccc(N(CC(=O)N2CCc3ccccc32)S(=O)(=O)c2cccs2)cc1 | i | i | i | nt | i | i
Cc1ccccc1CNS(=O)(=O)c1ccc2c(c1)OCCO2 | nt | nt | nt | i | nt | nt
O=c1oc2ccccc2c(O)c1CN1CCCCC1 | i | 52 | i | i | i | 94
COC(=O)c1sc(NC(=O)C2CCCCC2C(=O)O)c(C(=O)OC)c1C (stereo not drawn) | i | i | i | i | i | 93
Cn1c(CN2CCCCC2)c(C#N)c2ccccc21 | i | 98 | i | i | i | i
COCCNC(=O)CSc1nc2cc3c(cc2c(=O)n1Cc1ccco1)OCO3 | i | 93 | i | nt | i | 53
